ChEMBL document CHEMBL2177098, “Synthesis and evaluation of novel ¹⁸F labeled 2-pyridinylbenzoxazole and 2-pyridinylbenzothiazole derivatives as ligands for positron emission tomography (PET) imaging of β-amyloid plaques” (J Med Chem, 2012)
pKi: −log10 of the molar value.

Columns and labels:
[1] = Displacement of [125I]-IMPY from amyloid beta (1 to 42) fibrils after 2 hrs by gamma-counting analysis
Summary of the method: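 Competition binding with aggregated Aβ1-42 fibrils and [125I]IMPY (60000−100000 cpm/100 μL) in 0.05% BSA (1 mL total); inhibitors 10⁻⁴−10^−8.5 M in ethanol. Incubated 37 °C for 2 h, then GF/B vacuum filtration with PBS (0.02 M, pH 7.4) washes and γ counting. Three repeats; IC50 converted to Ki by Cheng−Prusoff.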

Heart [2] = assay: Drug uptake in ICR mouse heart at 370 kBq/100 ul, iv at 60 mins by gamma-counting analysis; assay type: ADME, organism-based; conditions: in vivo, 1 h
Summary of the method: (§1)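 Male ICR mice (5 weeks, about 20 g) got 18F tracer in saline (370 KBq per 100 μL) via tail vein; n = 5 per time point, killed at 2, 10, 30, 60 min. Organs weighed and γ-counted; percent dose per gram wet tissue from comparison with diluted injectate aliquots.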

[3] = n-Octanol-PBS buffer partition coefficient, log D of the compound at 1.5 MBq after 3 mins at pH 7.4; assay type: physicochemical
Summary of the method: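 The tracer was partitioned between n-octanol and PBS by vortexing for 3 min at room temperature, then centrifuged for 5 min at 3000 rpm. Samples of the octanol (50 μL) and aqueous (500 μL) layers were counted. log D is the log of the octanol/PBS counts-per-gram ratio. The octanol layer was repartitioned until values were consistent. Measured in triplicate and repeated three times.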

Blood [4] = assay: Drug uptake in ICR mouse blood at 370 kBq/100 ul, iv at 30 mins by gamma-counting analysis; assay type: ADME, organism-based; conditions: in vivo, 0.5 h; summary of the method: as §1
Heart [5] = assay: Drug uptake in ICR mouse heart at 370 kBq/100 ul, iv at 2 mins by gamma-counting analysis; assay type: ADME, organism-based; conditions: in vivo; summary of the method: as §1
Stomach [6] = assay: Drug uptake in ICR mouse stomach assessed per organ at 370 kBq/100 ul, iv at 30 mins by gamma-counting analysis; assay type: ADME, organism-based; conditions: in vivo, 0.5 h
Summary of the method: (§2)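 Male ICR mice (5 weeks, about 20 g) got 18F tracer in saline (370 KBq per 100 μL) via tail vein; n = 5 per time point, killed at 2, 10, 30, 60 min. Organs removed and γ-counted against diluted injectate; expressed as % injected dose per organ.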

Spleen [7] = assay: Drug uptake in ICR mouse spleen at 370 kBq/100 ul, iv at 60 mins by gamma-counting analysis; assay type: ADME, organism-based; conditions: in vivo, 1 h; summary of the method: as §1
Intestine [8] = assay: Drug uptake in ICR mouse intestine assessed per organ at 370 kBq/100 ul, iv at 2 mins by gamma-counting analysis; assay type: ADME, organism-based; conditions: in vivo; summary of the method: as §2
Stomach [9] = assay: Drug uptake in ICR mouse stomach assessed per organ at 370 kBq/100 ul, iv at 60 mins by gamma-counting analysis; assay type: ADME, organism-based; conditions: in vivo, 1 h
Summary of the method: (§3)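 Normal male ICR mice (5 weeks, about 20 g) received the ¹⁸F tracer in saline (370 KBq per 100 μL) by tail-vein injection. Groups of n = 5 were killed at 2, 10, 30 and 60 min. Organs were removed, weighed and γ-counted against diluted aliquots of the injectate, giving % dose per gram. Stomach and intestine were expressed per organ. The brain ratio is 2 min/60 min uptake. Values are mean ± SD.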

Lung [10] = assay: Drug uptake in ICR mouse lung at 370 kBq/100 ul, iv at 2 mins by gamma-counting analysis; assay type: ADME, organism-based; conditions: in vivo; summary of the method: as §1
Kidney [11] = assay: Drug uptake in ICR mouse kidney at 370 kBq/100 ul, iv at 2 mins by gamma-counting analysis; assay type: ADME, organism-based; conditions: in vivo; summary of the method: as §1
Brain [12] = assay: Drug uptake in ICR mouse brain at 370 kBq/100 ul, iv at 60 mins by gamma-counting analysis; assay type: ADME, organism-based; conditions: in vivo, 1 h; summary of the method: as §1
Liver [13] = assay: Drug uptake in ICR mouse liver at 370 kBq/100 ul, iv at 60 mins by gamma-counting analysis; assay type: ADME, organism-based; conditions: in vivo, 1 h; summary of the method: as §1
Liver [14] = assay: Drug uptake in ICR mouse liver at 370 kBq/100 ul, iv at 2 mins by gamma-counting analysis; assay type: ADME, organism-based; conditions: in vivo; summary of the method: as §1
Spleen [15] = assay: Drug uptake in ICR mouse spleen at 370 kBq/100 ul, iv at 10 mins by gamma-counting analysis; assay type: ADME, organism-based; conditions: in vivo; summary of the method: as §1
Bone [16] = assay: Drug uptake in ICR mouse bone at 370 kBq/100 ul, iv at 30 mins by gamma-counting analysis; assay type: ADME, organism-based, Bone element; conditions: in vivo, 0.5 h; summary of the method: as §1
Lung [17] = assay: Drug uptake in ICR mouse lung at 370 kBq/100 ul, iv at 60 mins by gamma-counting analysis; assay type: ADME, organism-based; conditions: in vivo, 1 h; summary of the method: as §1
Intestine [18] = assay: Drug uptake in ICR mouse intestine assessed per organ at 370 kBq/100 ul, iv at 10 mins by gamma-counting analysis; assay type: ADME, organism-based; conditions: in vivo; summary of the method: as §2
Liver [19] = assay: Drug uptake in ICR mouse liver at 370 kBq/100 ul, iv at 30 mins by gamma-counting analysis; assay type: ADME, organism-based; conditions: in vivo, 0.5 h; summary of the method: as §1
Lung [20] = assay: Drug uptake in ICR mouse lung at 370 kBq/100 ul, iv at 10 mins by gamma-counting analysis; assay type: ADME, organism-based; conditions: in vivo; summary of the method: as §1
Bone [21] = assay: Drug uptake in ICR mouse bone at 370 kBq/100 ul, iv at 60 mins by gamma-counting analysis; assay type: ADME, organism-based, Bone element; conditions: in vivo, 1 h; summary of the method: as §1
Liver [22] = assay: Drug uptake in ICR mouse liver at 370 kBq/100 ul, iv at 10 mins by gamma-counting analysis; assay type: ADME, organism-based; conditions: in vivo; summary of the method: as §1
Spleen [23] = assay: Drug uptake in ICR mouse spleen at 370 kBq/100 ul, iv at 30 mins by gamma-counting analysis; assay type: ADME, organism-based; conditions: in vivo, 0.5 h; summary of the method: as §1
Blood [24] = assay: Drug uptake in ICR mouse blood at 370 kBq/100 ul, iv at 10 mins by gamma-counting analysis; assay type: ADME, organism-based; conditions: in vivo; summary of the method: as §1
Brain [25] = assay: Drug uptake in ICR mouse brain at 370 kBq/100 ul, iv at 10 mins by gamma-counting analysis; assay type: ADME, organism-based; conditions: in vivo; summary of the method: as §1
Brain [26] = assay: Ratio of drug uptake in brain at 2 mins to drug uptake in brain at 60 mins in ICR mouse at 370 KBq/100 ul, iv; assay type: ADME, organism-based; conditions: in vivo; summary of the method: as §3
Brain [27] = assay: Drug uptake in wild type C57BL6 mouse brain at 370 KBq/100 ul after 1 hr by autoradiographic analysis; assay type: ADME, tissue-based; conditions: in vitro
Summary of the method: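 Paraffin brain sections from 12-month-old male control C57BL6 mice were deparaffinized through xylene and graded ethanol, then held in PBS (0.2 M, pH 7.4) for 30 min. They were incubated with the ¹⁸F tracer (370 KBq per 100 μL) for 1 h at room temperature. Sections were washed in 40% EtOH, rinsed with water for 1 min, dried, and exposed to a phosphor plate for 2 h. The same sections were then stained with thioflavin S.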

Blood [28] = assay: Drug uptake in ICR mouse blood at 370 kBq/100 ul, iv at 2 mins by gamma-counting analysis; assay type: ADME, organism-based; conditions: in vivo; summary of the method: as §1
Brain [29] = assay: Drug uptake in ICR mouse brain at 370 kBq/100 ul, iv at 30 mins by gamma-counting analysis; assay type: ADME, organism-based; conditions: in vivo, 0.5 h; summary of the method: as §1
Kidney [30] = assay: Drug uptake in ICR mouse kidney at 370 kBq/100 ul, iv at 30 mins by gamma-counting analysis; assay type: ADME, organism-based; conditions: in vivo, 0.5 h; summary of the method: as §1
Brain [31] = assay: Drug uptake in ICR mouse brain at 370 kBq/100 ul, iv at 2 mins by gamma-counting analysis; assay type: ADME, organism-based; conditions: in vivo; summary of the method: as §1
Stomach [32] = assay: Drug uptake in ICR mouse stomach assessed per organ at 370 kBq/100 ul, iv at 2 mins by gamma-counting analysis; assay type: ADME, organism-based; conditions: in vivo; summary of the method: as §2
Bone [33] = assay: Drug uptake in ICR mouse bone at 370 kBq/100 ul, iv at 10 mins by gamma-counting analysis; assay type: ADME, organism-based, Bone element; conditions: in vivo; summary of the method: as §1
Blood [34] = assay: Drug uptake in ICR mouse blood at 370 kBq/100 ul, iv at 60 mins by gamma-counting analysis; assay type: ADME, organism-based; conditions: in vivo, 1 h; summary of the method: as §1
Heart [35] = assay: Drug uptake in ICR mouse heart at 370 kBq/100 ul, iv at 30 mins by gamma-counting analysis; assay type: ADME, organism-based; conditions: in vivo, 0.5 h; summary of the method: as §1
Lung [36] = assay: Drug uptake in ICR mouse lung at 370 kBq/100 ul, iv at 30 mins by gamma-counting analysis; assay type: ADME, organism-based; conditions: in vivo, 0.5 h; summary of the method: as §1
Spleen [37] = assay: Drug uptake in ICR mouse spleen at 370 kBq/100 ul, iv at 2 mins by gamma-counting analysis; assay type: ADME, organism-based; conditions: in vivo; summary of the method: as §1
Intestine [38] = assay: Drug uptake in ICR mouse intestine assessed per organ at 370 kBq/100 ul, iv at 60 mins by gamma-counting analysis; assay type: ADME, organism-based; conditions: in vivo, 1 h; summary of the method: as §2
Bone [39] = assay: Drug uptake in ICR mouse bone at 370 kBq/100 ul, iv at 2 mins by gamma-counting analysis; assay type: ADME, organism-based, Bone element; conditions: in vivo; summary of the method: as §1
Kidney [40] = assay: Drug uptake in ICR mouse kidney at 370 kBq/100 ul, iv at 10 mins by gamma-counting analysis; assay type: ADME, organism-based; conditions: in vivo; summary of the method: as §1
Stomach [41] = assay: Drug uptake in ICR mouse stomach assessed per organ at 370 kBq/100 ul, iv at 10 mins by gamma-counting analysis; assay type: ADME, organism-based; conditions: in vivo; summary of the method: as §2
Intestine [42] = assay: Drug uptake in ICR mouse intestine assessed per organ at 370 kBq/100 ul, iv at 30 mins by gamma-counting analysis; assay type: ADME, organism-based; conditions: in vivo, 0.5 h; summary of the method: as §2
Kidney [43] = assay: Drug uptake in ICR mouse kidney at 370 kBq/100 ul, iv at 60 mins by gamma-counting analysis; assay type: ADME, organism-based; conditions: in vivo, 1 h; summary of the method: as §1
Heart [44] = assay: Drug uptake in ICR mouse heart at 370 kBq/100 ul, iv at 10 mins by gamma-counting analysis; assay type: ADME, organism-based; conditions: in vivo; summary of the method: as §1

CN(C)c1ccc(-c2nc3ccc(OCCF)cc3s2)cn1
pKi [1]: 8.57

CN(C)c1ccc(-c2nc3cc(OCCOCCOCC[18F])ccc3o2)cn1
Drug uptake (Heart [2]): 2.73 % ID/g
logD at 0.05 h [3]: 3.26
Drug uptake (Blood [4]): 2.74 % ID/g
Drug uptake (Heart [5]): 5.24 % ID/g
Drug uptake (Stomach [6]): 9.26 %ID
Drug uptake (Spleen [7]): 2.34 % ID/g
Drug uptake (Intestine [8]): 8.13 %ID
Drug uptake (Stomach [9]): 6.45 %ID
pKi [1]: 8.00
Drug uptake (Lung [10]): 3.03 % ID/g
Drug uptake (Kidney [11]): 8.27 % ID/g
Drug uptake (Brain [12]): 1.82 % ID/g
Drug uptake (Liver [13]): 3.46 % ID/g
Drug uptake (Liver [14]): 13.25 % ID/g
Drug uptake (Spleen [15]): 2.69 % ID/g
Drug uptake (Bone [16]): 4.71 % ID/g
Drug uptake (Lung [17]): 1.87 % ID/g
Drug uptake (Intestine [18]): 14.45 %ID
Drug uptake (Liver [19]): 7.24 % ID/g
Drug uptake (Lung [20]): 2.34 % ID/g
Drug uptake (Bone [21]): 6.39 % ID/g
Drug uptake (Liver [22]): 5.41 % ID/g
Drug uptake (Spleen [23]): 2.41 % ID/g
Drug uptake (Blood [24]): 3.05 % ID/g
Drug uptake (Brain [25]): 1.97 % ID/g
Ratio (Brain [26]): 2.08
Drug uptake (Brain [27]): Not Active
Drug uptake (Blood [28]): 5.47 % ID/g
Drug uptake (Brain [29]): 1.85 % ID/g
Drug uptake (Kidney [30]): 4.2 % ID/g
Drug uptake (Brain [31]): 3.79 % ID/g
Drug uptake (Stomach [32]): 2.66 %ID
Drug uptake (Bone [33]): 2.7 % ID/g
Drug uptake (Blood [34]): 2.87 % ID/g
Drug uptake (Heart [35]): 2.97 % ID/g
Drug uptake (Lung [36]): 2.64 % ID/g
Drug uptake (Spleen [37]): 3 % ID/g
Drug uptake (Intestine [38]): 28.54 %ID
Drug uptake (Bone [39]): 1.79 % ID/g
Drug uptake (Kidney [40]): 5.14 % ID/g
Drug uptake (Stomach [41]): 5.1 %ID
Drug uptake (Intestine [42]): 28.15 %ID
Drug uptake (Kidney [43]): 3.21 % ID/g
Drug uptake (Heart [44]): 3.51 % ID/g
